# Assay outcomes (PubChem)
# Compounds with a hit are over-represented: about 1.9% of the library has one in this group of screens.
# Tb hexokinase: T. brucei hexokinase 1 inhibition. AID 1430. inhibition, % at 10 µM. recombinant TbHK1, G6PDH-coupled NADH A340. 0.11% of 220,000 active;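 active means inhibition of 50% or more in the single-dose primary screen; inactive means inhibition below 50%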
# Runt-SMMHC FRET: Runt domain-CBFb-SMMHC interaction inhibition. Q01196+Q13951. Cerulean-Runt/Venus-CBFb-SMMHC FRET ratio 530/480, 1 h. inhibition, % at 20 µM. 0.74% of 220,000 active. AID 1434;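 active means mean inhibition across duplicate retests at 20 µM reaching about 50%, limit read from the data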;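 further: 0% = DMSO wells and 100% = wells with excess untagged CBFb-SMMHC; inhibitors lower the FRET ratio by blocking Runt binding to CBFb-SMMHC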
# RanGTP-Imp inh: inhibitors of RanGTP-importin-beta interaction, primary screen, biochemical, FRET, CFP-Ran, YFP-importin-beta, homogeneous; cell-free CFP-Ran/YFP-importin-beta FRET ratio; 1.1% of 300,000 active; inhibition, % (test concentration not listed);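 active means more than half of the replicate wells show a fall in the fluorescence ratio signal beyond about 16%, limit read from the data, passing the limit was not always enough; inconclusive means exactly half of the replicate wells pass the set limit; inactive means fewer than half of replicates pass the limit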;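 further: 0% = DMSO wells and 100% = Ran loaded with GDP instead of GTP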
# Hck Nef HTS: human Hck-Nef kinase inhibition | P08631 | Recombinant Hck-YEEI plus Nef, Z-Lyte FRET kinase assay | inhibition, % at 20 µM | 0.68% of 220,000 active | AID 463187;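 active means Hck-Nef kinase inhibition above about 50%, limit read from the data; inactive means inhibition below that limit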;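 further: 0% = DMSO with Hck plus Nef and 100% = Hck alone without Nef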
# Target sequence (P08631 whole entry, looked up): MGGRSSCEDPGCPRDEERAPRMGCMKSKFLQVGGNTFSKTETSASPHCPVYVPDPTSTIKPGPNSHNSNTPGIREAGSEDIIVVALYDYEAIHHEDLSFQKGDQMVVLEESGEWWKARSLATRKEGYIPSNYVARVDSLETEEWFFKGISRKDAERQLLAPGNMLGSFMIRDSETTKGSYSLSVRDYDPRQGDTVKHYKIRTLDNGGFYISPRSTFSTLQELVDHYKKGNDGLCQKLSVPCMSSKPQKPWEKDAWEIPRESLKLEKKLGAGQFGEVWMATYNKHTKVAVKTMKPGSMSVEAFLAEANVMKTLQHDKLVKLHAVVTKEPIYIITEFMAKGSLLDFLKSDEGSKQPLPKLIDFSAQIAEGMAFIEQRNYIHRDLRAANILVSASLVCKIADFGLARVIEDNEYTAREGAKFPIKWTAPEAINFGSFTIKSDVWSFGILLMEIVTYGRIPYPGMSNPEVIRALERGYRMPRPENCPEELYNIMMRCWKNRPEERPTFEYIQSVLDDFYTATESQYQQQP
# Runt-CBFb FRET: inhibitors of human RUNX1 Runt domain binding to CBFb | Cerulean-Runt/Venus-CBFb FRET ratio 530/480, 1 h | 0.46% of 220,000 active | inhibition, % at 20 µM | AID 1496;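 active means inhibition over about 50% at 20 µM in the single-dose screen, limit read from the data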;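 further: 0% = DMSO wells and 100% = excess unlabeled CBFb competitor control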
#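 Reagent – Venus-CBFb binding partner, 100 nM · Assay system – Cerulean-tagged RUNX1 Runt domain (FRET donor) fusion protein · Input – 100 nM per protein · Incubation – two 1 h room-temperature incubations shielded from light · Measured by – FRET fluorescence · Medium – Tris buffer pH 7.5 with salts and BSA · Benchmarks – unlabeled CBFb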
# YIC counter: counter-screen for RanGTP-importin-beta inhibitors: YIC FRET probe. IC50, µM. Purified YIC probe, intramolecular FRET ratio YFP/CFP. shares compounds with RanGTP-Imp inh. AID 435026. 40% of 1,000 active;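 active means fitted half-maximal inhibitory concentration no more than tenfold above the top dose tested; inconclusive means flat fit with 30 to 70% activity, or poor fit; inactive means half-maximal concentration beyond tenfold above the top dose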
# * hit, by the source's call; u = inconclusive; x = no result shown.
SMILES,Tb hexokinase,Runt-SMMHC FRET,RanGTP-Imp inh,Hck Nef HTS,Runt-CBFb FRET,YIC counter
COCc1ccc(CN2CCCC(CO)(Cc3ccccc3C)C2)o1 (centres undefined),6,0,23*,20,-1,>50
Cc1cccc(N2C(=O)/C(=C/c3cccnc3)SC2=S)c1,-35,1,19*,23,2,>50
CCCOC(=S)NC(=O)c1sc2ccccc2c1Cl,-4,3,31*,3,0,>50
COc1cc(OC)cc(-c2cc3nc(C)cc(N4CCN(C(=O)c5ccco5)CC4)n3n2)c1,-17,26,29*,2,12,3.7*
CN(C)/C=N/c1nc2nccc(-c3cccs3)n2n1,-45,10,17*,22,2,14*
CCC(C)OC(=O)C[N+](C)(C)CCOC1CC2CCC1(C)C2(C)C (centres undefined),15,-2,22*,19,0,>50
O=C1CCCN=C(Nc2ccc(F)c(Cl)c2)S1,-6,-6,6,8,-2,x
CCc1occc(=O)c1Oc1cc(NN2CCCCC2)c([N+](=O)[O-])cc1[N+](=O)[O-],x,x,-3,x,x,x
CCN(CC)S(=O)(=O)c1ccc(NC(=O)c2cccc3c2C(=O)N(CCOC)C3)cc1,-10,8,19*,2,-5,>50
c1ccc(-c2nc(NCCCN3CCOCC3)c3ccccc3n2)cc1,-11,2,0,-1,0,x
COc1ccc(CCn2c(=N)c(C(=O)NC3CCCCC3)cc3c(=O)n4ccccc4nc32)cc1,x,x,19*,x,x,>50
Cc1ccc(OCC(=O)c2cc(C)n(CC(F)(F)F)c2C)c([N+](=O)[O-])n1,-3,9,20*,22,17,>50
CCOC(=O)C1=C(N)OC2=C(C(=O)CC(C)(C)C2)C1c1ccccc1OC (centres undefined),0,2,0,2,-2,x
Cc1cnc(C(=O)Nc2ccc(S(=O)(=O)N(C(C)C)C(C)C)cc2)cn1,x,x,20*,x,x,>50
Cn1c(=O)c2c(nc(SCCN3CCOCC3)n2C)n(C)c1=O,x,x,4,x,x,x
COc1ccc(OCc2nnc(SCC(=O)N3C(C)CCCC3C)o2)cc1 (centres undefined),x,x,0,x,x,x
COc1cc(-c2nc3cnccn3c2Nc2ccc(C(C)C)cc2)ccc1O,-11,11,32*,-2,2,>50
O=C(CN1CCOCC1)Nc1ccccc1Cl,-4,-1,-2,-2,0,x
COc1ccccc1C1C(C(N)=O)=C(C)Nc2ncnn21 (centres undefined),-4,2,23*,7,0,>50
CCOC(=O)/C(C#N)=C/c1c(N2CCN(c3ccc(OC)cc3)CC2)nc2c(C)cccn2c1=O,x,x,20*,x,x,>50
CC(C)=CCN1CCN(Cc2cccn2-c2ccccn2)CC1CCO (centres undefined),4,-4,-1,22,1,x
Cc1cc(C)c(C#N)c(SCC(=O)c2cc(C)n(CCc3ccccc3)c2C)n1,4,-3,12,3,-4,x
O=C(Nc1cccc(F)c1)c1ccc(S(=O)(=O)NCC2CCCO2)cc1 (centres undefined),-6,1,21*,2,-1,>50
COc1ccc(CCn2c(=N)c(C(=O)NCCN3CCOCC3)cc3c(=O)n4cccc(C)c4nc32)cc1OC,x,x,11,x,x,x
COc1ccc2c(C)c(C(=O)N3CC[C@@H](N4CCC(O)CC4)[C@H](O)C3)oc2c1,x,x,16*,x,x,>50
SMILES,Tb hexokinase,Runt-SMMHC FRET,RanGTP-Imp inh,Hck Nef HTS,Runt-CBFb FRET,YIC counter
CCOC(=O)c1c(N2C(=O)Nc3ccccc3N2O)sc2c1CCCC2,21,-1,20*,4,0,>50
Oc1oc(-c2ccccc2)nc1C=Nc1ccccc1,-9,4,-2,-1,2,x
CCOC(=O)N1CCC(NC(=O)c2cc(COc3c(C)cccc3C)on2)CC1,x,x,-1,x,x,x
CCOc1ccccc1NC(=O)C(OC(=O)c1ccccc1O)c1ccccc1 (centres undefined),3,-1,-4,-2,0,x
O=[N+]([O-])c1ccc(N2CCN(c3cccc(Cl)c3)CC2)cn1,x,x,0,x,x,x
COc1ccc(Br)cc1/C=C/C(=O)NC(=S)Nc1ccc(CN2CCOCC2)cc1,x,x,50*,x,x,>50
Cc1cccn2c(=O)c3cc(C(=O)NCCCn4ccnc4)n(C)c3nc12,-26,11,4,19,2,x
CC1(C)CCC(=O)C=C1Nc1ccc(F)c(Cl)c1,x,x,26*,x,x,>50
CCC(=O)Nc1ccc(N/C(N)=N/c2nc(C)cc(C)n2)cc1,-4,2,17*,-4,2,>50
CCCN(CC(=O)Nc1ccccc1C)C(=O)c1ccc(C2SCCS2)cc1,x,x,0,x,x,x
Clc1ccc(-c2ncc3ccccn23)cc1,-12,x,26*,21,x,>50
O=C(Nc1nonc1NC(=O)c1cccs1)c1cccs1,-2,-1,21*,12,0,>50
COc1cc(/C(O)=C(\C#N)c2nc3ccccc3[nH]2)cc(OC)c1OC,x,x,40*,x,x,7.4*
CCC1=[N+](CC(=O)c2ccc(Br)cc2)CCn2c(C)ccc21,-63,7,7,4,-4,x
COc1ccc(Br)cc1C1NC(=O)NC(C)=C1C(=O)N(C)C (centres undefined),-2,-1,-3,15,0,x
CN=C(Nc1cc(C)nn1CCC#N)c1ccccc1,-3,-3,19*,2,1,>50
Cc1cc(Cl)c2ccccc2n1,0,-6,1,1,-1,x
CC(C)CCNC(=O)CCSCCC(=O)NCCC(C)C,-1,-3,1,1,-6,x
C=CCn1c(SCC(=O)N2CCCCC2)nnc1-c1ccncc1,6,-2,36*,11,0,>50
